Source: PubChem
Most compounds without a hit are left out; they make up all but 2.9% or so of the library.
MIN6 prolif = MIN6 beta-cell proliferation induction. MIN6 cells proliferation, ATPlite luminescence, 48 h; cells starved in 0.2% serum; 100% = growth in 10% serum. proliferation, % at 10 µM. actives 0.29% (n = 330,000). AID 2380;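 active = compounds whose signal lies at least 3.5 SD above the mean of all wells on their plate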;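 note: 0% = DMSO-treated cells in low-serum medium and 100% = 10% serum control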
hiPSC survival = enhancers of human iPSC single-cell survival. hiPSC single-cell survival, ATPlite luminescence; 100% = ROCK inhibitor wells, 0% = DMSO. survival enhancement, % at 20 µM. actives 0.044% (n = 360,000). AID 602274; in the data active = survival enhancement above about 18%;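 note: cells exposed to compounds for 16 hours before the ATP read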
PG9 binder = small molecules binding HIV-1 gp120 antibody PG9; actives 0.43% (n = 360,000); TR-FRET gp120-PG9 antibody binding; inhibition, % at 6.7 µM; AID 624416; in the data active = inhibition above about 8.5%
H9c2 TAG inh = inhibitors of triacylglycerol accumulation. inhibition, % at 12.5 µM. actives 0.66% (n = 230,000). H9c2 cells, Nile Red lipid (TAG) fluorescence; cells loaded with 200 µM oleic acid;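 active = pattern-corrected inhibition of lipid staining of at least 50% with the nuclear-stain viability signal not falling by more than 50%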;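 note: 0% = DMSO wells and 100% = triacsin C control wells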
T cruzi inh = T. cruzi replication inhibition; T. cruzi beta-gal in NIH3T3, luminescence, 90 h; inhibition, % (no concentration beside the values); actives 1.4% (n = 300,000); AID 1885;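 active = mean inhibition across valid replicates above about 55%, limit read from the data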;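 note: signal also drops with host cell toxicity which is not excluded here; 0% = plate median of DMSO wells and 100% = zero luminescence signal; higher percent means less beta-gal luminescence so fewer parasites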
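compound dosing = single 50 nL compound addition per well in DMSO | material = NIH/3T3 host cells with β-galactosidase reporter T. cruzi | input = 5,000 host fibroblasts per well | timing = ≥90 h infection period, 3 h prior cell attachment | read-out basis = percent inhibition of parasite-derived β-gal signal | detection = GalScreen β-gal luminescence, detergent lysis, 60 min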
NR1D1 modulator = Rev-erb alpha (human) modulation; Rev-erbα–FITC-DNA binding, fluorescence polarization, 90 min; P20393; AID 1259318; actives 0.79% (n = 370,000); activity, % at 10 µM;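 active = activity above about 14%, limit read from the data; passing the limit was not always enough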;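 note: 0% = DMSO wells with 35 nM protein and 100% = DMSO wells with 750 nM protein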
Target sequence (P20393 whole entry, looked up): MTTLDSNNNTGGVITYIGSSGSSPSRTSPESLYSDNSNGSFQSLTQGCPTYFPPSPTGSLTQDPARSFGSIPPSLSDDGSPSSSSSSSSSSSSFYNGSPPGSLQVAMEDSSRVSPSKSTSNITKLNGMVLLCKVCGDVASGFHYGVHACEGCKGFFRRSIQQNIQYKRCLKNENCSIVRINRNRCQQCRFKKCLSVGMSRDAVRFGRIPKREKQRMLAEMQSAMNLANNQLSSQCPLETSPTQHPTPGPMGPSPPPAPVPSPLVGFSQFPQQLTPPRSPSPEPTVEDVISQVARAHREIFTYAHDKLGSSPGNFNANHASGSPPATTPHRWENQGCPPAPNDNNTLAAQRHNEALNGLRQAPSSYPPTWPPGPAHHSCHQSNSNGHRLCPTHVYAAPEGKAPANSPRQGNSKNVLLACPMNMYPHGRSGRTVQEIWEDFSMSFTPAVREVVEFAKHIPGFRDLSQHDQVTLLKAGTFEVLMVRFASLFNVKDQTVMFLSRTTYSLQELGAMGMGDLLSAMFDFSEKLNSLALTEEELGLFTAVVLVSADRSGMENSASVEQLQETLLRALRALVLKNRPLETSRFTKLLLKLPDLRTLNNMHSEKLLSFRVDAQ
Rev-erbA confirm = confirmation of modulators of human Rev-erb alpha DNA binding; shares compounds with NR1D1 modulator; Rev-erb alpha FITC-DNA binding, fluorescence polarization, 90 min; activation, % at 25 µM; actives 61% (n = 3,000);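 active = activation at or above a set limit, or at least 3 SD above the negative control mean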;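 note: 0% = 35 nM protein with DMSO and 100% = 750 nM protein high control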
RORg DNA counter = affects RORgamma DNA binding in a Rev-erb alpha counter-screen; shares compounds with NR1D1 modulator; purified RORgamma protein-FITC-DNA binding, fluorescence polarization; IC50, µM; actives 8% (n = 910);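 active = Compounds whose fitted half-maximal concentration for disrupting protein-DNA binding is below 10 micromolar; the record names Rev-erb in its text, so the target is in doubt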
An asterisk follows results filed as active; i = inactive; nt = no result shown; ! = not confirmed by another sample.

SMILES	MIN6 prolif	hiPSC survival	PG9 binder	H9c2 TAG inh	T cruzi inh	NR1D1 modulator	Rev-erbA confirm	others
COC(=O)c1cn(NC(=O)Cc2ccc(OC)c(OC)c2)c(=O)c2ccccc12	0	0	1	-7	nt	12*	0
CN(C)/C=N/c1c(C#N)cnn1-c1nc2ccccc2s1	-2	7	2	8	9	50*	19*
Cc1ccccc1C(=O)NC[C@@H]1CCCN2CCCC[C@H]12	-3	0	1	nt	-4	-1	nt
Cc1cc(NC(=O)CSc2nc3c(C)ccc(C)c3cc2C#N)no1	1	1	-14	nt	3	75*	36*	RORg DNA counter=>40
Cc1cc(C)cc(NC(=O)Nc2ccc(-n3ccc(C(F)(F)F)n3)cc2)c1	-4	0	1	2	9	-2	nt
CC(=O)c1c(C)[nH]c(C(=O)OCC(=O)N2CCN(c3ccccc3)CC2)c1C	nt	-1	-4	-3	nt	6	nt
Clc1ccc(-n2ncc3c(NCc4ccc5c(c4)OCO5)ncnc32)cc1	0	-1	1	-36	1	-1	nt
O=C(COc1ccc(/C=N/NC(=O)c2cc3ccccc3o2)cc1Br)Nc1ccccc1	-4	-2	-63	nt	70*	19*	26*
Cc1ccc(N2C(=O)CC(N3CCN/C3=C3\CC/C(=C\c4ccccc4)C3=O)C2=O)cc1 (stereo unspecified)	-4	-3	-2	-2	0	nt	nt
Cc1cc(NC(=O)c2ccc(Cl)cc2)ccc1NC(=O)c1ccccc1Cl	-2	0	1	nt	11	-7	nt
C=CCN1C=CC(=CC=C(C#N)C#N)C=C1	-1	0	-10	-42	-5	32*	22*
O=C(Nc1ccncc1)Nc1cccc(Cl)c1	-1	0	-1	-4	43	0	nt
CC(C)CCN1CCN(Cc2cnc(-c3ccccc3)s2)CC1CCO (stereo unspecified)	-1	0	0	9	27	-1	nt
C[C@H]1CN(S(=O)C(C)(C)C)[C@@H](CCO)/C1=C\c1ccccc1 (stereo partly specified)	nt	1	1	-16	nt	15*	-1
Cc1ccc(OCCC(=O)OCC(=O)NC(=O)NCc2ccccc2)cc1	-1	0	0	1	-3	17*	-2
O=C(NC(=S)Nc1ccc2oc(-c3ccncc3)nc2c1)c1ccccc1F	-1	-2	-1	3	6	37*	16
CC(C)(C)c1ccc(C(=O)OCC(=O)N2CCC(c3ccccc3)=N2)cc1	-6	4	-2	-20	nt	14*	-1
CCSc1nnc(NC(=O)CSc2nc3c(cc2C#N)CCCC3)s1	-4	-2	0	nt	21	34*	19*
CC(=O)c1cc(C)c(OCc2cn(CC(=O)c3ccc(O)cc3)nn2)c(C)c1	nt	2	-1	-3	nt	-3	nt
CCCCCn1c(SCC(=O)c2ccccc2)nc2cc(C(=O)NCC3CCCO3)ccc2c1=O (stereo unspecified)	nt	0	-1	14	nt	69*	25*
S=C(NCCc1ccccc1)Nc1ncccn1	nt	1	1	-18	nt	3	nt
COc1ccccc1N1CCN(C(=O)CCNC(=O)c2ccco2)CC1	1	0	0	0	nt	-4	nt
COc1ccc2c(c1)c(=O)oc1cc(O)ccc12	-3	-1	0	nt	-9	1	nt
CCNC(=O)c1cc2c(=O)n3cccc(C)c3nc2n(Cc2ccc(C)cc2)c1=N	-3	2	0	27	13	0	nt
COc1ccc(CC(=O)Nc2ccc(S(=O)(=O)N(C)C3CCN(C)CC3)cc2)cc1	-2	0	-1	19	nt	-4	nt
CCOC(=O)C(NC(=O)N1CCCCC1)(c1ccccc1)C(F)(F)F (stereo unspecified)	-2	-1	1	38	-7	-5	nt
